Screening results: PubChem, The Scripps Research Institute Molecular Screening Center
CHRM5 antagonist = human M5 muscarinic receptor antagonists, primary screen, CHO cells, Fluo-8 calcium fluorescence. AID 624040, 2012. CHO-hM5 cells, ACh EC80. 360,000 tested, 0.59% active. inhibition, % at 3 µM. Muscarinic acetylcholine receptor M5 (Homo sapiens), P08912;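 active means inhibition above a per-plate cutoff, the mean of that plate's test compounds plus 3 SD, cut at about 27% in these data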;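 further: 0% = acetylcholine EC80 with DMSO and 100% = DMSO without agonist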
Target sequence (P08912 whole entry, looked up): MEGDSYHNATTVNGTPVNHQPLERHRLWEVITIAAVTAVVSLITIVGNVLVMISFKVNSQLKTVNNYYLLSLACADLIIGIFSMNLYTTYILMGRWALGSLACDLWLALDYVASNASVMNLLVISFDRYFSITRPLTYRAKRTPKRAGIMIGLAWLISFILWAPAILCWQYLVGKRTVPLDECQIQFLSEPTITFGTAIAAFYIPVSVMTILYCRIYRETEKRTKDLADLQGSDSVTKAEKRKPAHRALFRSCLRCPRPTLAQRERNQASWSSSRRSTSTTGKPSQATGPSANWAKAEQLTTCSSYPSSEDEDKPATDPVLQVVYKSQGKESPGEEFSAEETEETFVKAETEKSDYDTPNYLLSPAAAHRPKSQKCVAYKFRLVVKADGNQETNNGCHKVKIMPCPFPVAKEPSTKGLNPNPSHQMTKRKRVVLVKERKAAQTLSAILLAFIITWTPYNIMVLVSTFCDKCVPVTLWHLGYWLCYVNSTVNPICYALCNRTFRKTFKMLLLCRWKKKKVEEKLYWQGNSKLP
M4 antag = human M4 muscarinic receptor antagonists, primary screen, CHO cells, Fluo-8 calcium fluorescence; Muscarinic acetylcholine receptor M4 (Homo sapiens), P08173; CHO-hM4 cells, ACh EC80; inhibition, % at 3 µM; 360,000 tested, 0.73% active; AID 624125, 2012;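 active means inhibition above its plate's cutoff, the mean inhibition of sample wells plus 3 SD, cut at about 27% in these data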;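 further: 0% = acetylcholine EC80 with DMSO and 100% = DMSO without agonist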
M4 ag = human M4 muscarinic receptor agonists, primary screen, CHO-K1 cells, Fluo-8 calcium fluorescence; Muscarinic acetylcholine receptor M4 (Homo sapiens), P08173; CHO-K1 hM4/Gqi5; vehicle 0%, full acetylcholine response 100%; activation, % at 3 µM; 360,000 tested, 0.14% active;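 active means activation above the run mean over all test wells plus 3 SD, cut at about 32% in these data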;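 further: peak over basal fluorescence ratio per well then scaled between controls; 0% = DMSO wells and 100% = acetylcholine at EC100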
M5 PAM = human M5 muscarinic receptor positive allosteric modulators, primary screen, CHO-K1 cells, Fluo-8 calcium fluorescence; Muscarinic acetylcholine receptor M5 (Homo sapiens), P08912; CHO-K1 hM5, ACh EC20 PAM; 0% = ACh EC20, 100% = ACh EC100; activation, % at 3 µM; 360,000 tested, 0.3% active;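 active means activation above the run cutoff, the mean activation of all test compounds plus 3 SD, cut at about 18% in these data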
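Assay system: CHO-K1 hM5 cells. Also added: acetylcholine at EC20 concentration, added after compound. Dosing: 3 µM, single dose. Times: compound preincubation 140 s before EC20 acetylcholine addition. Signal: Fluo-8 calcium fluorescence. Measure: % activation relative to EC20 and EC100 ACh responses. Repeats: singlicate, one well per test compound.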
CHRM5 agonist = human M5 muscarinic receptor agonists, primary screen, CHO-K1 cells, Fluo-8 calcium fluorescence | 360,000 tested, 0.19% active | CHO-K1 hM5 cells; 0% DMSO wells, 100% maximal acetylcholine response | activation, % at 3 µM | Muscarinic acetylcholine receptor M5 (Homo sapiens), P08912;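 active means activation above the run's mean over test compounds plus 3 SD, cut at about 23% in these data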;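 further: signal is peak over basal fluorescence ratio across the kinetic read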
M4 PAM = human M4 muscarinic receptor positive allosteric modulators, primary screen, CHO-K1 cells, Fluo-8 calcium fluorescence; activation, % at 3 µM; AID 624126, 2012; 360,000 tested, 0.4% active; CHO-K1 hM4/Gqi5, ACh EC20; 0% = ACh EC20, 100% = maximal ACh;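 active means activation above its plate's cutoff, the mean activation of sample wells plus 3 SD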
* hit, by the source's call. Hits are enriched below; roughly 1.9% of the tested compounds scored in any of these assays.

SMILES	CHRM5 antagonist	M4 antag	M4 ag	M5 PAM	CHRM5 agonist	M4 PAM
O=C(C[n+]1cc(-c2ccccc2)n2c1CCC2)c1cccs1	8.0	1.9	-0.1	8.1	-8.6	-4.8
Oc1[nH]c2ccccc2c1N=Nc1ccccn1	11.4	-8.1	0.7	0.5	3.2	6.7
CCN(C(=O)CN1C(=O)S/C(=C\c2ccc(F)cc2)C1=O)C1CCS(=O)(=O)C1 (stereo not drawn)	2.1	-14.8	2.2	-7.6	-5.0	-6.0
Cn1nc(C(=O)NCC2COc3ccccc3O2)c2ccccc2c1=O (stereo not drawn)	6.9	5.2	5.5	-2.1	-0.2	-3.7
CCOC(=O)c1cc(-c2ccccc2)sc1NC(=O)C(C)OC(=O)c1cccc(S(=O)(=O)N(C)C)c1 (stereo not drawn)	7.1	11.7	0.8	19.9*	-1.2	5.0
CCC(=O)N1CCc2cc(S(=O)(=O)NCCN3CCCCC3CC)ccc21 (stereo not drawn)	-8.8	-5.9	0.3	23.6*	-10.3	0.7
COC(=O)c1sc(N)nc1CCNC(=O)OC(C)(C)C	-0.3	2.6	0.9	3.7	2.8	0.6
c1ccc(-c2cn(-c3ccccc3)c3[n+]2CCS3)cc1	8.2	18.2	-0.4	-4.8	-5.0	-16.4
CCOc1ccccc1NC(=O)CSc1nc2cc(O)ccc2c(=O)n1-c1ccc(OC)c(OC)c1	18.0	13.2	11.6	-6.2	4.3	-5.1
CC(=O)c1ccc2c(c1)N(C)c1ccccc1S2	2.0	8.0	-1.2	7.2	-2.8	5.4
COc1ccc(CCNC(=O)CS(=O)(=O)c2cn(CC(=O)N3CCCC3)c3ccccc23)cc1OC	-7.6	26.6*	1.3	-6.4	0.8	-1.9
CNc1sc(C(=O)c2cccs2)c(N)c1-c1nc2ccccc2s1	19.9	34.0*	2.2	6.0	2.0	1.2
O=C(N/N=C1/CCSC1)c1cc(Br)ccc1O	45.5*	-5.3	8.3	-17.8	-0.6	-4.0
CCOC(=O)C1CCCN(C(=S)Nc2ccc(F)cc2)C1 (stereo not drawn)	-2.8	-3.0	7.0	-11.7	23.0	2.4
O=C(Nc1cc(S(=O)(=O)N2CCOCC2)ccc1O)c1ccc(NS(=O)(=O)c2ccc(Cl)s2)cc1	-3.2	4.6	-0.8	3.8	0.6	-4.6
COc1ccc(Oc2c(C)oc3c(CN4CCOCC4)c(O)ccc3c2=O)cc1	10.5	41.4*	1.1	-21.8	-8.0	-15.0
O=C(Nc1ccc(S(=O)(=O)N2CCc3ccccc3C2)cc1)C1CCCO1 (stereo not drawn)	5.7	-0.2	8.3	-2.6	5.1	0.8
O=c1[nH]ccc2c(O)cccc12	6.8	-1.8	0.4	-16.1	32.4*	3.6
CC(=O)c1ccc(NC(=S)NCc2ccc(Cl)cc2Cl)cc1	29.2*	17.7	17.9	-25.3	8.0	-18.4
C1CCCCCC(NCCN2CCNCC2)CCCCC1	10.5	5.7	0.1	-0.6	-5.2	-16.6
COc1ccc(-c2cc(C(=O)Nc3cc(C)nn3-c3ccccc3)no2)cc1	-0.6	-1.8	-0.3	-4.5	0.7	17.9*
COc1ccc(C(CNC(=O)c2ccc(NS(=O)(=O)c3ccc(F)c(C)c3)cc2)N2CCCC2)cc1 (stereo not drawn)	-4.2	27.8*	2.1	-0.7	-12.8	-12.9
O=C(CNC(=O)C12CC3CC(CC(C3)C1)C2)OCc1ccc(F)cc1Cl	8.8	-4.3	15.9	-25.0	3.2	-2.5
CCOC(=O)[C@@H]1[C@H]2COc3ccccc3[C@@H]2N2C(=O)N(c3cccc(F)c3)C(=O)[C@@]12C	3.4	-7.1	0.1	5.8	-0.8	1.1
COc1ccc(OCCNC(=O)C2(C)CCN2Cc2ccc(SC)cc2)cc1 (stereo not drawn)	1.9	9.3	8.7	-3.3	-2.3	-8.2
SMILES	CHRM5 antagonist	M4 antag	M4 ag	M5 PAM	CHRM5 agonist	M4 PAM
COc1ccc(S(=O)(=O)n2c(N)nc3ccccc32)cc1	69.2*	72.9*	6.7	-17.7	-3.3	-14.1
O=C(O)c1ccccc1C(=O)NC1CCCc2ccccc21 (stereo not drawn)	3.0	-13.3	0.3	0.3	-2.5	3.7
Cc1cccc(NC(=O)COc2ccc(Br)cc2)n1	26.0	0.5	0.1	33.5*	-2.9	3.4
Cc1cccc(N2CCN(C(=O)CCn3c(=S)[nH]c4cc5c(cc4c3=O)OCO5)CC2C)c1 (stereo not drawn)	-1.8	40.0*	6.3	-5.5	3.8	30.9*
Cc1ccc(C2CC(=O)c3cnc(NC(=O)c4ccco4)nc3C2)cc1 (stereo not drawn)	-0.3	-14.0	2.8	22.1*	-1.4	15.1*
O=C(NCc1cccs1)c1ccc2sc([C@@H]3O[C@H](CO)[C@H](O)[C@H](O)[C@H]3O)nc2c1	-7.4	-14.0	0.8	6.6	0.9	15.7*
O=C1NC(c2ccncc2)C(C(=O)c2cccs2)C(O)(C(F)(F)F)N1 (stereo not drawn)	16.7	29.6*	2.4	-0.9	-4.1	15.2
CCOC(=O)N1CCN(CCC(=O)Nc2ccc(Br)c(C)c2)CC1	0.9	1.0	7.9	-5.7	2.0	-14.8
Cc1cccc(C)c1NC(=O)CN(Cc1ccccc1)Cc1ccccc1	2.7	-2.8	26.4	-4.3	15.8	-6.3
O=C(c1ccc(S(=O)(=O)Nc2cccc(C(F)(F)F)c2)cc1)N1CCN(c2ccccc2O)CC1	5.1	10.2	12.8	3.2	-3.9	-9.3
CCOC(=O)C1CCCN(C(=S)Nc2ccc(OC)cc2)C1 (stereo not drawn)	6.9	10.8	7.1	-17.7	33.6*	-10.2
COc1ccc(NC(=O)C(c2cc3ccccc3o2)n2c(=O)c(-c3cc4ccccc4[nH]3)nc3ccccc32)cc1 (stereo not drawn)	4.2	9.4	1.4	2.3	3.0	2.0
c1ccc(Nc2nc(N3CCNCC3)nc(N3CCOCC3)n2)cc1	4.7	-8.8	1.0	-5.6	-0.7	5.5
CC(C)CN(C(=O)CCNC(=O)c1ccc(Cl)cc1)C1CCS(=O)(=O)C1 (stereo not drawn)	-8.0	0.5	1.3	18.3*	1.0	2.9
CCOc1cccc(-c2c(C(=O)N/N=C/c3ccncc3)nnn2-c2nonc2N)c1	14.7	6.2	2.8	-5.7	-2.3	1.8
CC1(C(=O)Nc2nc3ccccc3s2)CC1(Br)Br (stereo not drawn)	-1.9	2.5	1.6	6.7	-4.4	3.0
